Measured values from ChEMBL document CHEMBL1123979, “Structure-activity analysis of a class of orally active hydroxamic acid inhibitors of leukotriene biosynthesis” (J Med Chem, 1988).

What was measured:
[1] = target: T1, Polyunsaturated fatty acid 5-lipoxygenase (Rattus norvegicus, UniProt P12527); experiment: In vitro inhibition of 5-lipoxygenase from RBL-1 cells; type: cell-based
T1 sequence (P12527 whole entry): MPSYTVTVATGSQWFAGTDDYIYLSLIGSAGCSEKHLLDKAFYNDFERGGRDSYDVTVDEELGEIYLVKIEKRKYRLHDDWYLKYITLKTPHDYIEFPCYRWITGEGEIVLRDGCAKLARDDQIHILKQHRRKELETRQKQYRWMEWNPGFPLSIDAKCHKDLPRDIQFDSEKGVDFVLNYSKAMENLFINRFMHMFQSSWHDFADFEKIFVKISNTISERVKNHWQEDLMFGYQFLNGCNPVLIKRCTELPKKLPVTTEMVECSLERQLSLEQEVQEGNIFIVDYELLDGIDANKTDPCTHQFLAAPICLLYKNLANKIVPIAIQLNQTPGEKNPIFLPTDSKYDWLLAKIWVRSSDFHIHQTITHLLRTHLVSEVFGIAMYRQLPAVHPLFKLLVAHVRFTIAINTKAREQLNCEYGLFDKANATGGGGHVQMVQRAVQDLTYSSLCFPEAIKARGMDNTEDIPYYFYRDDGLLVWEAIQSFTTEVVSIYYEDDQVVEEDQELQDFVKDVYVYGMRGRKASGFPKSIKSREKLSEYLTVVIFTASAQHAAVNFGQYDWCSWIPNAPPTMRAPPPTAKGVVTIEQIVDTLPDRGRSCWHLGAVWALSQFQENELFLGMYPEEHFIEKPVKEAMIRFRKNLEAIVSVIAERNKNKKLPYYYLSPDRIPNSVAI
Outline: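 Enzyme source is the 20000g supernatant of RBL-1 cells, assayed for 5-lipoxygenase inhibition. IC50 is reported in µM with a range in parentheses.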

[2] = In vivo inhibition of biosynthesis of leukotriene in rat peritoneal anaphylaxis model at 200 umol/kg; type: functional
Outline: (§1)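 Rats receive a single oral dose of 200 µmol/kg, and in vivo activity is measured 1 h after dosing in the peritoneal anaphylaxis model. The result is given as % inhibition of leukotriene biosynthesis or flagged as not significant.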

[3] = In vivo inhibition of biosynthesis of leukotriene in rat peritoneal anaphylaxis model at 200 uM/Kg; type: functional; outline: as §1
[4] = In vivo Inhibition of biosynthesis of leukotriene in rat peritoneal anaphylaxis model; type: functional
Outline: (§2)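 Test compounds are given orally to rats in the peritoneal anaphylaxis model, and leukotriene biosynthesis is measured in vivo. ED50 is expressed in µmol/kg, with the range in parentheses and the mg/kg equivalent.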

[5] = In vivo inhibition of biosynthesis of leukotriene in rat peritoneal anaphylaxis model; type: functional; outline: as §2
Rattus norvegicus = experiment: Plasma concentration 1 hr after oral administration of a dose of 200 uM/kg; type: functional, organism-based
Outline: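 Rats are dosed orally at 200 µmol/kg, and plasma drug concentration is measured 1 h later. Values are the average ± range of two determinations, and the stated detection limit is 2.0 µM.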

[6] = In vivo inhibition of biosynthesis of leukotriene in rat peritoneal anaphylaxis model at 200 mg/Kg; type: functional
[7] = In vivo inhibition of biosynthesis of leukotriene in rat peritoneal anaphylaxis model at 200 uMKg; type: functional; outline: as §1
[8] = In vivo inhibition of biosynthesis of leukotriene in rat peritoneal anaphylaxis model; non significant at 200 umol/kg; type: functional; outline: as §1
[9] = Rattus norvegicus, read-out: ED50

CC(=O)N(O)C(C)c1ccc(/C=C/c2ccccc2)cc1 (stereo not given)
IC50 [1]: 290 nM

CC(=O)N(O)C(C)c1ccc(SCc2ccccc2)cc1 (stereo not given)
IC50 [1]: 190 nM

CC(C)C(=O)N(O)C(C)c1ccc(OCc2ccccc2)cc1 (stereo not given)
IC50 [1]: 470 nM
inhibition in vivo at 200 µmol/kg [2]: < 40%

CC(=O)N(O)C(C)c1ccc(OC2c3ccccc3-c3ccccc32)cc1 (stereo not given)
Inhibition [3]: <40%
IC50 [1]: 4900 nM

CC(=O)N(O)C(C)c1ccc(OCc2ccccc2)cc1 (stereo in doubt; 5) [listing 1 of 2 here]
ED50 [4]: 8 mg/kg
ED50 [5]: 28 µM/kg

CCCCOc1ccc(C(C)N(O)C(=O)c2ccccc2)cc1 (stereo not given)
IC50 [1]: 1300 nM
inhibition in vivo at 200 µmol/kg [2]: < 40%

CC(=O)N(O)C(C)c1cccc(OCc2ccccc2)c1 (stereo not given)
IC50 [1]: 330 nM
ED50 [4, 9]: 19 mg/kg
ED50 [5, 9]: 68 µmol/kg

CCCCOc1ccc(C(C)N(O)C=O)cc1 (stereo not given)
IC50 [1]: 1900 nM
inhibition in vivo at 200 µmol/kg [2]: < 40%

CCCCOc1ccc(C(CC)N(O)C(C)=O)cc1 (stereo not given)
IC50 [1]: 740 nM
ED50 [4, 9]: 50 mg/kg
ED50 [5, 9]: 188 µmol/kg

CCCCOc1ccc(CCCN(O)C(C)=O)cc1
IC50 [1]: 320 nM

CC(=O)N(O)C(C)c1ccc(OCc2ccncc2)cc1 (stereo not given)
IC50 [1]: 2600 nM
ED50 [4, 9]: 9 mg/kg
Concentration (Rattus norvegicus): 152 µM
ED50 [5, 9]: 32 µmol/kg

CCCCOc1ccc(OCCN(O)C(C)=O)cc1
IC50 [1]: 750 nM
ED50 [4, 9]: 22 mg/kg
ED50 [5, 9]: 84 µmol/kg

CC(=O)N(O)C(C)c1ccc(OCc2ccc3ccccc3n2)cc1 (stereo not given)
IC50 [1]: 400 nM
ED50 [4, 9]: 17 mg/kg
ED50 [5, 9]: 51 µmol/kg

CC(=O)N(O)C(C)c1ccccc1OCc1ccccc1 (stereo not given)
IC50 [1]: 760 nM
inhibition in vivo at 200 mg/kg [6]: < 40%

CC(=O)N(O)C(C)c1ccc(OCc2ccccc2)cc1 (stereo in doubt; 5) [listing 2 of 2 here]
Concentration (Rattus norvegicus): 70 µM

CCCCOc1cccc(C(C)N(O)C(C)=O)c1 (stereo not given)
IC50 [1]: 390 nM

CCCCOc1ccc(CC(C)N(O)C(C)=O)cc1 (stereo not given)
IC50 [1]: 540 nM
Inhibition [7]: 74%

CCCCOc1ccc(C(C)N(O)C(C)=O)cc1 (stereo not given)
IC50 [1]: 790 nM
ED50 [4, 9]: 17 mg/kg
Concentration (Rattus norvegicus): 65.7 µM
ED50 [5, 9]: 68 µmol/kg

CC(=O)N(O)C(C)c1ccc(OCCc2ccccc2)cc1 (stereo not given)
IC50 [1]: 410 nM
ED50 [4, 9]: 15 mg/kg
ED50 [5, 9]: 49 µmol/kg

CC(c1ccc(OCc2ccccc2)cc1)N(O)C=O (stereo not given)
IC50 [1]: 940 nM
inhibition in vivo at 200 µmol/kg [8]: < 40%
Concentration (Rattus norvegicus): 2.3 µM

CCCCOc1ccc(C(CCCC)N(O)C(C)=O)cc1 (stereo not given)
IC50 [1]: 570 nM
inhibition in vivo at 200 µmol/kg [2]: < 40%

CCCCOc1ccc(C(C(C)C)N(O)C(C)=O)cc1 (stereo not given)
IC50 [1]: 880 nM
Concentration (Rattus norvegicus): < 2 µM

CC(=O)N(O)C(c1ccc(OCc2ccccc2)cc1)C(C)C (stereo not given)
IC50 [1]: 780 nM
inhibition in vivo at 200 µmol/kg [2]: < 40%

CCCCOc1ccc(CN(O)C(C)=O)cc1
IC50 [1]: 1100 nM

CC(=O)N(O)C(C)c1ccc(C(C)Oc2ccccc2)cc1 (stereo not given)
Inhibition [3]: 47%
IC50 [1]: 460 nM

CCCCOc1ccc(CCC(C)N(O)C(C)=O)cc1 (stereo not given)
IC50 [1]: 360 nM
ED50 [4, 9]: 35 mg/kg
ED50 [5, 9]: 120 µmol/kg

CC(=O)N(O)C(C)c1ccc(OC(c2ccccc2)C(C)C)cc1 (stereo not given)
Inhibition [3]: <40%
IC50 [1]: 610 nM
Concentration (Rattus norvegicus): 10.7 µM

CC(=O)N(O)C(C)c1ccc(Oc2ccccc2)cc1 (stereo not given)
IC50 [1]: 370 nM
ED50 [4, 9]: 12 mg/kg
Concentration (Rattus norvegicus): 52 µM
ED50 [5, 9]: 47 µmol/kg

CC(=O)N(O)C(C)c1ccc(OCc2c(C)cc(C)cc2C)cc1 (stereo not given)
Inhibition [3]: <40%
IC50 [1]: 620 nM

CCCCOc1ccc(C(C)(C)N(O)C(C)=O)cc1
IC50 [1]: 650 nM
inhibition in vivo at 200 µmol/kg [2]: < 40%

CC(=O)N(O)C(C)c1ccc(OC(C)c2ccccc2)cc1 (stereo not given)
IC50 [1]: 500 nM
ED50 [4, 9]: 28 mg/kg
Concentration (Rattus norvegicus): 106 µM
ED50 [5, 9]: 92 µmol/kg

CCCCOc1ccc(CCN(O)C(C)=O)cc1
IC50 [1]: 380 nM
inhibition in vivo at 200 µmol/kg [2]: < 40%

CC(=O)N(O)Cc1ccc(OCc2ccccc2)cc1
IC50 [1]: 460 nM
Concentration (Rattus norvegicus): 2.1 µM

CC(=O)N(O)C(C)c1ccc(OCc2ccccc2)cc1 (stereo in doubt; 7)
IC50 [1]: 370 nM

CC(c1ccc(OCc2ccccc2)cc1)N(O)C(=O)c1ccccc1 (stereo not given)
IC50 [1]: 690 nM
inhibition in vivo at 200 µmol/kg [2]: < 40%
Concentration (Rattus norvegicus): < 2 µM
